Results on one compound are retold here after ChEMBL document CHEMBL5678799 (Biochem J, 2009).

Experiment [1] concerns the target Serine/threonine-protein kinase pim-1 (Homo sapiens) (UniProt P11309). In words: Inhibition of recombinant human N-terminal His6-tagged PIM1 (2 to 313 residues) expressed in baculovirus infected Sf21 cells assessed as remaining activity at 10 uM using RSRHSSYPAGT as substrate incubated for 30 mins in presence of [gamma-33P]ATP by filter binding method relative to control. The method, boiled down:
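Incubations ran robotically for 30 min at room temperature (21 °C) under linear conditions. Results are percent activity remaining versus controls without compound, as the mean of triplicates ± S.D.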

Experiment [2] addresses Ephrin type-A receptor 2 (Homo sapiens) (UniProt P29317). In words: Inhibition of recombinant human N-terminal GST-tagged EPHA2 (591 to 976 residues) expressed in Escherichia coli assessed as remaining activity at 1 uM using Poly (Glu,Tyr) as substrate incubated for 30 mins in presence of [gamma-33P]ATP by filter binding method relative to control. The procedure, abridged:
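Run robotically for 30 min at 21 °C under linear conditions. Compound at 1 or 10 µM. Percentage activity remaining versus control without compound, triplicate mean ± S.D.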

For experiment [3], the target named is Glycogen synthase kinase-3 beta (Homo sapiens) (UniProt P49841). In words: Inhibition of recombinant human His6-tagged GSK3beta (2 to 420 residues) expressed in baculovirus infected Sf21 cells assessed as remaining activity at 10 uM using phospho-GS2 peptide as substrate incubated for 30 mins in presence of [gamma-33P]ATP by filter binding method relative to control. The procedure, abridged:
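Radiometric kinase panel run robotically at 21 °C for 30 min, linear in time and enzyme. […] Activity expressed as percentage of control without inhibitor; triplicate determinations.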

Experiment [4] addresses Insulin receptor-related protein (Homo sapiens) (UniProt P14616). Description: Inhibition of recombinant human N-terminal His6-tagged IRR (944 to 1236 residues) expressed in baculovirus infected Sf21 cells assessed as remaining activity at 10 uM using MBP as substrate incubated for 30 mins in presence of [gamma-33P]ATP by filter binding method relative to control.
Experiment [5] concerns the target T1, mTORC1 (Homo sapiens) (UniProt P42345+Q8N122+Q9BVC4). Particulars: HEK293, dose 30-1000 nM, time 30.0 min.
In experiment [6] the target is Inhibitor of nuclear factor kappa-B kinase subunit beta (Homo sapiens) (UniProt O14920). In words: Inhibition of recombinant human N-terminal His6-tagged IKKbeta (1 to 736 residues) expressed in baculovirus infected Sf21 cells assessed as remaining activity at 1 uM using LDDRHDSGLDSMKDEEY as substrate incubated for 30 mins in presence of [gamma-33P]ATP by filter binding method relative to control. The procedure, abridged:
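Profiling-centre panel assay performed robotically at 21 °C for 30 min, linear with time and enzyme. […] Values are percent of compound-free control activity, the mean of triplicates ± S.D.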

The target in experiment [7] is Insulin receptor-related protein (Homo sapiens) (UniProt P14616). In words: Inhibition of recombinant human N-terminal His6-tagged IRR (944 to 1236 residues) expressed in baculovirus infected Sf21 cells assessed as remaining activity at 1 uM using MBP as substrate incubated for 30 mins in presence of [gamma-33P]ATP by filter binding method relative to control.
Experiment [8] concerns the target Serine/threonine-protein kinase 3 (Homo sapiens) (UniProt Q13188). In words: Inhibition of recombinant human N-terminal GST-tagged MST2 (2 to 491 residues) expressed in baculovirus infected Sf21 cells assessed as remaining activity at 1 uM using MBP as substrate incubated for 30 mins in presence of [gamma-33P]ATP by filter binding method relative to control. The procedure, abridged: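 Panel assays were run for 30 min at 21 °C, within the linear range for time and enzyme. […] Results are percent activity remaining relative to compound-free control, averaged from triplicate ± S.D.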

Experiment [9] concerns the target Serine/threonine-protein kinase mTOR (Mus musculus) (UniProt Q9JLN9). Description: Inhibition of mTOR in MEF cells assessed as reduction in 4E-BP1 phosphorylation at S65 residues at 1 uM incubated for 30 mins by immunoblot analysis. Type of experiment: cell-based. The method, boiled down:
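HEK-293 cells or MEFs cultured in 10% serum and treated 30 min with inhibitor. Lysed in Tris lysis buffer. Lysates immunoblotted for 4E-BP1 phosphorylated at Thr37/Thr46 and Ser65, with mobility shift noted. Three experiments.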

Experiment [10] addresses T2, mTORC2 (Homo sapiens) (UniProt P42345+Q6R327+Q9BVC4+Q9BPZ7). Conditions: HEK293, dose 30-1000 nM, time 30.0 min.
Experiment [11] addresses T2, mTORC2 (Homo sapiens). Conditions: HEK293, dose 30-1000 nM, time 30.0 min. This is another data set of the same source.
Experiment [12] has as its target T1, mTORC1 (Homo sapiens). Particulars: HEK293, dose 30-1000 nM, time 30.0 min. This is another data set of the same source.
Experiment [13] concerns the target Casein kinase I isoform delta (Homo sapiens) (UniProt P48730). Description: Inhibition of recombinant human N-terminal GST-tagged CK1delta (1 to 415 residues) expressed in Escherichia coli assessed as remaining activity at 1 uM using RRKDLHDDEEDEAMSITA as substrate incubated for 30 mins in presence of [gamma-33P]ATP by filter binding method relative to control. The procedure, abridged: (§1)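 Robotic radiometric panel assay, 30 min at room temperature (21 °C), with 10 mM magnesium acetate. […] Compound at 1 or 10 µM. Residual activity expressed relative to compound-free control; triplicate average ± S.D.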

The target in experiment [14] is Calcium/calmodulin-dependent protein kinase kinase 2 (Homo sapiens) (UniProt Q96RR4). In words: Inhibition of recombinant human N-terminal GST-tagged CAMKKbeta (1 to 541 residues) expressed in Escherichia coli assessed as remaining activity at 10 uM using DGEFLRTSCGSPNYAARRR as substrate incubated for 30 mins in presence of [gamma-33P]ATP by filter binding method relative to control. The procedure, abridged:
as §1

The target in experiment [15] is T1, mTORC1 (Homo sapiens). Particulars: HEK293, dose 30.0 nM, time 30.0 min.
Experiment [16] has as its target T2, mTORC2 (Homo sapiens). Conditions: HEK293, dose 30-1000 nM, time 30.0 min. This is another data set of the same source.
Experiment [17] concerns the target Inhibitor of nuclear factor kappa-B kinase subunit epsilon (Homo sapiens) (UniProt Q14164). Description: Inhibition of recombinant human N-terminal GST-tagged IKKepsilon (1 to 716 residues) expressed in baculovirus infected Sf21 cells assessed as remaining activity at 1 uM using MBP as substrate incubated for 30 mins in presence of [gamma-33P]ATP by filter binding method relative to control. The procedure, abridged: (§2)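 Incubation was 30 min at room temperature (21 °C) under conditions linear with time and enzyme amount. Activity is reported as percent of control lacking compound, triplicate mean ± S.D.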

Experiment [18] concerns the target SRSF protein kinase 1 (Homo sapiens) (UniProt Q96SB4). In words: Inhibition of recombinant human N-terminal GST-tagged SRPK1 (2 to 654 residues) expressed in Escherichia coli assessed as remaining activity at 10 uM using RSRSRSRSRSRSRSR as substrate incubated for 30 mins in presence of [gamma-33P]ATP by filter binding assay relative to control. The method, boiled down:
as §2

The source made the active and inactive calls. The calls are words filed in the database; no cut-off is given here.

For orientation: inhibition means the drop in the measured response relative to a control, in per cent.

Turning to `COc1ccc(-c2ccc3c(N4CCOCC4)nc(N4C[C@@H](C)O[C@@H](C)C4)nc3n2)cc1CO` [Ku-0063794], the Activity was determined as 98% in experiment [1]; 108% in [2]; 91% in experiment [3]; 71% in experiment [4]; 104% in [6]; 105% in experiment [7]. Further, the Activity was determined as 81% in experiment [8]; 112% in experiment [13]; 94% in experiment [14]; 99% in experiment [17]; 94% in experiment [18]. Also, the inhibition entry in [5] was “Dose-Dependent Effect”; in [10], “Dose-Dependent Effect”; in experiment [11], “Dose-Dependent Effect”; in experiment [12], “Dose-Dependent Effect”; in experiment [15], 50%; in experiment [16], “Dose-Dependent Effect”. In addition, in experiment [9], the inhibition result is “Active”.
